Data: paper PMC11615718 (RSC Advances, 2024)
Values joined by “and” are separate entries in the source; they are usually repeats but may differ in a detail not shown here. Equal values may be shown once. Read-outs that look alike come from different tables or passages of the source.

Columns and labels:
[1] = experimental mice; cited from earlier work
[2] = test system: small-conductance Ca2+-activated KCa2 channels; details: cited from earlier work
[3] = up to 30 mg kg^−1 i.p., mice; cited from earlier work
[4] = up to 30 mg kg^−1 i.p., Sprague-Dawley rats; cited from earlier work
[5] = target: KCa3.1 channel (Homo sapiens, UniProt O15554+P0DP23); experiment: QPatch-HTX patch-clamp, KCa3.1 activation; type: cell-based
Outline: (§1)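 Automated whole-cell patch clamp on a QPatch-HTX. Test compound came from 10 mM DMSO stocks, diluted in fixed ratios into each channel's own extracellular solution, over 300 nM to 30 μM. Each current slope was the mean of five measurements at the end of each liquid period. Activation was normalised per cell to a saturating 30 μM activator applied before washout; otherwise currents were normalised to the last vehicle period. Hill fit used ≥3 cells.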

[6] = Plasma pharmacokinetics after single i.p. dose; type: in vivo, BALB/c mice; details: 30 mg kg^−1 i.p.
Outline: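 Female BALB/c mice (7–9 weeks old, n = 4 per time point) received a single i.p. dose of 30 mg kg−1 in 3% DMSO + 97% peanut oil. Blood was taken at 0, 0.25, 0.5, 1, 2, 4, 8 and 24 h. Plasma (20 μL) was mixed with 60 μL methanol:dichloromethane (1:1), then test compound was quantified by LC-MS on a C18 column with a water/acetonitrile (0.1% formic acid) gradient.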

[7] = Solubility in DMSO by UV-Vis spectrophotometry; type: physicochemical
Outline: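 Excess test compound (50 mg) was shaken in 500 μL DMSO at 1000 rpm for 24 h, then filtered through 0.22 μm and diluted 100-fold in DMSO. Concentration came from absorbance at the peak, read against a blank-corrected calibration curve at 345 nm. Standards were serial dilutions in DMSO from 0.5 to 0.007 mg mL−1.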

[8] = 14-day i.p. tolerability in mice; type: in vivo, C57BL/6 mice; details: 30 mg kg^−1 i.p. daily for 14 days, female C57BL/6
Outline: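 Female C57BL/6 mice (6–7 weeks old, n = 6 per group) got test compound at 6 mg mL−1 in 3% DMSO + 97% peanut oil. The preparation was thawed, heated to ~60 °C and cooled before dosing. Dose was ~100 μL i.p. (30 mg kg−1) once daily for 14 days; vehicle-injected controls. Body weight was taken every 2–4 days. At day 14, serum AST was measured by colorimetric kit, and organs were paraffin-embedded and H&E-stained.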

[9] = Tissue biodistribution by LC-MS after 14-day dosing; type: in vivo, C57BL/6 mice; details: female, C57BL/6, mouse, ip, 30 mg kg^−1
Outline: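 After 14 days of daily i.p. dosing (30 mg kg−1 in 3% DMSO/97% peanut oil), brain, kidney and liver were harvested at termination. Pre-weighed organs were homogenised in methanol:dichloromethane (1:1), held 30 min at 4 °C and spun 10 min at 14000 rpm, 4 °C. LC-MS used a C18 column at 40 °C and 0.3 mL min−1, with a water/acetonitrile (0.1% formic acid) gradient from 20% to 95% B over a 10 min run.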

[10] = target: KCa2.2 (Rattus norvegicus, UniProt P70604); experiment: QPatch-HTX patch-clamp, KCa2.2; type: cell-based
Outline: as §1

[11] = target: KCa2.3 (Homo sapiens, UniProt Q9UGI6); experiment: QPatch-HTX patch-clamp, KCa2.3; type: cell-based
Outline: as §1

Chain of KCa3.1 channel (O15554 whole entry, one chain of several): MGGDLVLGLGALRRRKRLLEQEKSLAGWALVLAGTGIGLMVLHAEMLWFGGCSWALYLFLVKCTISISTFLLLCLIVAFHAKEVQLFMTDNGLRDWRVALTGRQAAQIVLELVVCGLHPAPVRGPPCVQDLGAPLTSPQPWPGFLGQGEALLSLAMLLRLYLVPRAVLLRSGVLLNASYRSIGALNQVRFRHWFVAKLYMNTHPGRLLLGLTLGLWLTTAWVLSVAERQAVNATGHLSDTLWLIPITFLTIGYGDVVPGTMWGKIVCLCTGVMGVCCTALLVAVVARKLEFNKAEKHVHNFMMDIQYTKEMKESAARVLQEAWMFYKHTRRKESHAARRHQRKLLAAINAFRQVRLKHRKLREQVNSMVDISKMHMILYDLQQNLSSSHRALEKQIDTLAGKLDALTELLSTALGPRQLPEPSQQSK
Chain of KCa2.2 (P70604 whole entry): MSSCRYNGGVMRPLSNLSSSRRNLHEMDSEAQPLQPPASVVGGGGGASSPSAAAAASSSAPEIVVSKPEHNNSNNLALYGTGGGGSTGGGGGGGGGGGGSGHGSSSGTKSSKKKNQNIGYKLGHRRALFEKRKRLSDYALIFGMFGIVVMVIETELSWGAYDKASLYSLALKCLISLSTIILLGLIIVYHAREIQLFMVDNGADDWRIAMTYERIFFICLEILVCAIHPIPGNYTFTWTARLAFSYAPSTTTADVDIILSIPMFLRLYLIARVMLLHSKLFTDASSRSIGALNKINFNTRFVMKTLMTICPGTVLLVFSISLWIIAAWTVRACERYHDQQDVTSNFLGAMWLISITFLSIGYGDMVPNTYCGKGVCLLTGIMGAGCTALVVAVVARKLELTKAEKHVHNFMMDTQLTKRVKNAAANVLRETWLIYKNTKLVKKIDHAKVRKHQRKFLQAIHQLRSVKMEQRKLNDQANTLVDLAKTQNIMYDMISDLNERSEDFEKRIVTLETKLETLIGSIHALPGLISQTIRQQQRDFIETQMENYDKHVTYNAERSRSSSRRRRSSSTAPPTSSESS
Chain of KCa2.3 (Q9UGI6 whole entry): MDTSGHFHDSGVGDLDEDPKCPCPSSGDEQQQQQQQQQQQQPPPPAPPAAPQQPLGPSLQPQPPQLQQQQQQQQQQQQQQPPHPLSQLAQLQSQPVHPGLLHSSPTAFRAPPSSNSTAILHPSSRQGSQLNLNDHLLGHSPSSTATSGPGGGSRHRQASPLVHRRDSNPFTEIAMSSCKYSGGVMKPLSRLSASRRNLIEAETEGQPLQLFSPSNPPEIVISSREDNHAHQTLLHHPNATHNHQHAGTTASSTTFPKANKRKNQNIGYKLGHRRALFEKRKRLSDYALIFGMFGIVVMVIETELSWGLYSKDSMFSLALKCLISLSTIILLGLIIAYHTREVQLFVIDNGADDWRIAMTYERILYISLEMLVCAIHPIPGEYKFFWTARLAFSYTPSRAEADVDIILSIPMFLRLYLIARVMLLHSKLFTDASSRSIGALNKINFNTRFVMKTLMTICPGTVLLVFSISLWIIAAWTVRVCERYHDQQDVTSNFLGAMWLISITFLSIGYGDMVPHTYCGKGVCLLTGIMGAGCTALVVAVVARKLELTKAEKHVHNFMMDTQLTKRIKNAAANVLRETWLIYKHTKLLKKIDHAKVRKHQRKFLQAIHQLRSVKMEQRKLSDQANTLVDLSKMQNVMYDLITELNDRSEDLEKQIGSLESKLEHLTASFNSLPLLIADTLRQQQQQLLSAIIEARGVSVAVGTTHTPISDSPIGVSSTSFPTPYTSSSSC

Row | Compound | Effect on blood pressure [1] | Selectivity for KCa3.1 over KCa2 channels [2] | Tolerability [3] | Tolerability [4] | EC50 [5] | Cmax relative to EC50 for KCa3.1 activation ([6]; at 15 min) | MRTlast ([6]; female BALB/c mice, plasma) | circulating half-life (t1/2) ([6]; female BALB/c mice, plasma) | Cmax ([6]; female, BALB/c, mouse, plasma, ip, 30 mg/kg, peak plasma concentration (Cmax), female BALB/c mice, at 15 min) | solubility at 24 h [7] | Change in serum aspartate aminotransferase (AST) vs vehicle [8] | Mouse body weight loss vs vehicle [8] | concentration at 14 days ([9]; kidney) | concentration at 14 days ([9]; liver) | EC50 [10] | EC50 [11]
1 | Nc1nc2c(ccc3ccccc32)s1 [SKA-31, Naphtho[1,2-d]thiazol-2-ylamine] | lowered blood pressure | lacked selectivity | well-tolerated | well-tolerated | – | – | – | – | – | – | – | – | – | – | – | –
2 | Cc1cc2sc(N)nc2c2cccnc12 [SKA-346, 5-methyl-[1,3]thiazolo[4,5-f]quinolin-2-amine] | – | – | – | – | 1.9 µM | about 15 times | 4.82 h | 2.84 h | 6290 ng/mL and 29.2 µM | 40600 µg/mL and 189000 µM | did not cause any significant change | no significant mouse body weight loss | 60.7 ng/g | 22.5 ng/g | – | –
3 | Nc1nc2c(cc(C(F)(F)F)c3ncccc32)s1 [NKV-104, 5-(trifluoromethyl)thiazolo[4,5-f]quinolin-2-amine] | – | – | – | – | 1.7 µM | – | – | – | – | – | – | – | – | – | 11.9 µM | 29.3 µM
